NPY Y1 blocker: NPY-Y1 receptor antagonists, primary screen, cell-based; HEK293-CNG Y1 cells, membrane potential fluorescence; NPY at EC95, then isoproterenol; inhibition, % at 3.6 µM; actives 1% (n = 200,000); AID 1040, 2008;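 active = inhibition above the campaign mean inhibition of all tested compounds plus 3 SD, cut at about 20% in these data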
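Material: HEK293 Y1/CNG channel cell line | Also added: NPY (25 nM), isoproterenol (1 µM), Ro 20-1724 (25 µM) | Compound: One concentration, 3.6 µM, in 0.4% DMSO | Schedule: 3 h dye uptake, 1 h room-temperature compound, 45 min post-isoproterenol | Signal: Membrane-potential fluorescent dye readout | Read-out: % inhibition of NPY effect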
NPY2 pot ag: NPY-Y2 potentiators or agonists, primary screen, cell-based | Neuropeptide Y receptor type 2 (Homo sapiens), P49146 | cells expressing NPY-Y2, potentiator/agonist read-out | activation, % at 3.6 µM | actives 0.45% (n = 220,000); in the data active = activation above about 27%;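 note: cells stimulated with NPY near EC25 plus isoproterenol at EC100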
Target sequence (P49146 whole entry, looked up): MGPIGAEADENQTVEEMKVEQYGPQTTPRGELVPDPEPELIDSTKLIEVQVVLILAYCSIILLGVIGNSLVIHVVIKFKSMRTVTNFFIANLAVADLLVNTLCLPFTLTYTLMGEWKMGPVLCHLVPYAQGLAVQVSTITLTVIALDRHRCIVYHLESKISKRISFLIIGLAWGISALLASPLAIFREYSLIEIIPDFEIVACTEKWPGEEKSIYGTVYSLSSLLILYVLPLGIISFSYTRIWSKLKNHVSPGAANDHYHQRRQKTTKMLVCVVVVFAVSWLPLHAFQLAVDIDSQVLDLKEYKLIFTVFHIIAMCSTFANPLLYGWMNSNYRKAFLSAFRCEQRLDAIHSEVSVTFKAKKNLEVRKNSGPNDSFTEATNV
WT yeast gro inh: growth inhibition of WT strain, primary screen, mitochondrial fusion inhibitor project, WT and mutant strains, chemical genetic. mitochondrial fusion phenotypic screen. inhibition, % at 10 µM. AID 1362, 2008. actives 2.1% (n = 190,000); in the data active = inhibition above about 58%; tested in S. cerevisiae
NPY1 pot ag: NPY-Y1 receptor potentiators or agonists, primary screen, cell-based | Neuropeptide Y receptor type 1 (Homo sapiens), P25929 | NPY-Y1 expressing cells, potentiator/agonist activation | activation, % at 3.6 µM | actives 0.37% (n = 220,000) | AID 1304, 2008; in the data active = activation above about 33%, passing the limit was not always enough;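 note: cells stimulated with NPY at EC10 then isoproterenol at EC100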
RAM network inh: inhibitors of the yeast RAM network, primary screen, dse1pr::URA3 reporter, 5-FOA selection | S. cerevisiae dse1pr::URA3 reporter, 5-FOA growth OD615, 2 d; analog-sensitive cbk1-as2 kinase mutant strain | inhibition, % at 50 µM | actives 1.8% (n = 190,000) | AID 868, 2007;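 active = inhibition above a set limit, 3 SD over mean compound inhibition, cut at about 8.4% in these data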;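 note: inhibition rescues growth on 5-FOA so higher OD means more RAM inhibition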
NPY-Y2 antag: NPY-Y2 receptor antagonists, primary screen, cell-based. Neuropeptide Y receptor type 2 (Homo sapiens), P49146. NPY-Y2 expressing cells, antagonist mode. inhibition, % at 2.7 µM. actives 0.99% (n = 140,000); in the data active = inhibition above about 17%
NPY-Y1 antag ct: NPY-Y1 receptor antagonists, selectivity check, counter-screen for NPY-Y2 antagonist project, cell-based. actives 19% (n = 710). shares compounds with NPY-Y2 antag. inhibition, % at 3.6 µM. cell-based NPY-Y1 antagonism counterscreen; in the data active = inhibition above about 20%;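 note: cells challenged with NPY then isoproterenol with cAMP sensed through a CNG channel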
NPY-Y2 ant conf: NPY-Y2 receptor antagonists, retest of hits, confirmation, HEK293-CNG cells, membrane potential fluorescence, triplicate. shares compounds with NPY-Y2 antag. HEK293 NPY-Y2 CNG channel. inhibition, % at 2.8 µM. actives 32% (n = 710);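 active = mean inhibition of triplicate wells above the hit cutoff set in the primary screen, cut at about 17% in these data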
Numbers stand for hits; 0 = inactive; - = no result shown. Rows were chosen to be rich in hits. Some 4.9% of all compounds tested hit in one or more screens of this group.

SMILES | NPY Y1 blocker | NPY2 pot ag | WT yeast gro inh | NPY1 pot ag | RAM network inh | NPY-Y2 antag | NPY-Y1 antag ct | NPY-Y2 ant conf
O=C1c2ccccc2NC(c2ccc(Cl)cc2Cl)N1Cc1ccccc1 (configuration not stated) | 0 | 0 | 80.6 | 0 | 0 | 27.7 | 0 | 0
COC(=O)c1c(C)oc2ccc(N(C(=O)c3ccncc3)S(=O)(=O)c3ccc4ccccc4c3)cc12 | 0 | 0 | 0 | 0 | 0 | 22.9 | 0 | 31.2
C=CCSc1cc(C)nc2c(-c3ccc(Cl)cc3)c(C)nn12 | 0 | 0 | 0 | 0 | 0 | 0 | - | -
O=C(Nc1ccc(Cn2cccn2)cc1)c1ccc(COc2ccc(Br)cc2)cc1 | 0 | 0 | 0 | 0 | 0 | 0 | - | -
O=C(/C=C/c1cccc(Cl)c1)c1nc2ccccc2[nH]1 | 0 | 0 | 0 | 0 | 0 | 17.7 | 0 | 33.6
Cc1ccc(S(=O)(=O)NC2=NCN(CCOC(=O)c3ccc([N+](=O)[O-])cc3)CN2)cc1 | 0 | 0 | 0 | 0 | 0 | 0 | - | -
CC(=N\Nc1ccc(Cl)cc1)/C(=N/O)C(=O)Nc1ccccc1 | 0 | 0 | 0 | 0 | 0 | 0 | - | -
Cc1cc(Oc2ccc(-c3ccccc3)cc2)n2ncnc2n1 | 0 | 0 | 0 | 0 | 0 | 20.0 | 0 | 0
Cc1ccc(C(=O)NC2c3ccccc3-c3ccccc32)cc1 | 0 | 0 | 0 | 0 | 0 | 19.1 | 0 | 0
CCn1c(C(C)NC(=O)c2cccs2)n[nH]c1=S (configuration not stated) | 0 | 0 | 0 | 0 | 0 | 22.4 | 0 | 0
Cc1ccc(C(C(=O)NC2CCCC2)N(C(=O)Cc2cccs2)c2ccc(C)c(C)c2)o1 (configuration not stated) | 0 | 0 | 63.1 | 0 | 0 | 23.8 | 0 | 0
O=C1C2CC=C(Cl)CC2C(=O)N1CC1Cc2ccccc2CO1 (configuration not stated) | 0 | 0 | 0 | 0 | 0 | 28.2 | 0 | 23.1
CCc1c(C)sc(NC(NC(C)=O)(C(=O)OC)C(F)(F)F)c1C#N (configuration not stated) | 0 | 0 | 0 | 0 | 0 | 0 | - | -
CN(C)Cc1ccccc1Sc1cccc2ccccc12 | 0 | 0 | 0 | 0 | 0 | 22.4 | 0 | 21.0
COC(=O)CN1C(=S)N(c2ccc(F)cc2)C(=O)C1CC(=O)Nc1ccc(F)cc1 (configuration not stated) | - | 0 | - | 0 | - | - | - | -
O=C(CSCc1c(Cl)cccc1Cl)Nc1ccccc1-c1ccccc1 | 0 | 0 | 0 | 0 | 0 | 37.5 | 0 | 24.1
Cc1cc(C)n(Cc2ccc(Cl)nc2)n1 | 0 | 0 | 0 | 0 | 0 | - | - | -
O=[N+]([O-])c1ccc(C2(O)CN(c3ccccc3)C3=[N+]2CCS3)cc1 (configuration not stated) | 0 | 0 | 0 | 0 | 0 | - | - | -
O=C(CSc1nc2ccccc2s1)NCCOc1ccc(Cl)cc1 | 0 | 0 | 0 | 0 | 0 | 19.8 | 0 | 0
CCCCOC(=O)c1ccc(NC(C)=O)cc1 | 0 | 0 | 0 | 0 | 0 | 0 | - | -
Cc1cccc(C)c1NC(=O)CN1C(=O)S/C(=C\c2cccn2-c2cccc(C(=O)O)c2)C1=O | 0 | 0 | 0 | 0 | 0 | 0 | - | -
COc1ccc(CCNC(=O)CSc2nc(O)c(CC(C)C)c(=O)[nH]2)cc1OC | 0 | 0 | 0 | 0 | 0 | 17.4 | 0 | 0
CCn1ncc(NC(=S)Nc2ccc(OC)c(OC)c2)c1C(N)=O | 0 | 0 | 0 | 0 | 0 | - | - | -
CCCn1c(=O)c2ccccc2n2c(SCCOc3ccc(C)cc3)nnc12 | 0 | 0 | 0 | 0 | 0 | 19.8 | 0 | 0
Cc1nc2ccc(F)cc2cc1C(=O)Nc1ccc(Cl)c(Cl)c1 | 0 | 0 | 0 | 0 | 0 | 23.1 | 0 | 31.4
SMILES | NPY Y1 blocker | NPY2 pot ag | WT yeast gro inh | NPY1 pot ag | RAM network inh | NPY-Y2 antag | NPY-Y1 antag ct | NPY-Y2 ant conf
O=C(c1ccc(Cn2c(=S)[nH]c3ccc(N4CCOCC4)cc3c2=O)cc1)N1CCN(c2ccc(F)cc2)CC1 | 0 | 0 | 0 | 0 | 0 | - | - | -
O=C1c2ccccc2NC(c2c(Cl)cccc2Cl)N1Cc1ccccc1 (configuration not stated) | 0 | 0 | 0 | 0 | 0 | 0 | - | -
CNc1ncc(C(=O)c2ccccc2)s1 | 0 | 0 | 0 | 0 | 0 | 0 | - | -
COc1ccc(/C=C/C(=O)Nc2cc(S(=O)(=O)N3CCOCC3)ccc2N2CCCC2)cc1OC | 0 | 0 | 0 | 0 | 0 | - | - | -
O=C(Nc1ccc(Cl)c(Cl)c1)N1CCSC1c1ccco1 (configuration not stated) | 0 | 0 | 0 | 0 | 0 | 0 | - | -
Cc1ccc(Cl)cc1N1CCN(C(=O)Cc2cn(C)c3ccccc23)CC1 | 0 | 0 | 0 | 0 | 0 | 0 | - | -
Cc1nc(C(=O)Nc2cccc(Cl)c2)nn1-c1cc(OC(C)C)c(Cl)cc1Cl | 0 | 0 | 66.7 | 0 | 0 | 17.2 | 20.2 | 0
COc1ccccc1OCC(O)Cn1c(=N)n(CCN2CCCCC2)c2ccccc21 (configuration not stated) | 0 | 0 | 0 | 0 | 0 | 44.9 | 31.4 | 38.9
Cc1ccc(-c2cc(C(F)(F)F)n3nc(C(=O)Nc4c(C)n(C)n(-c5ccccc5)c4=O)cc3n2)cc1 | 0 | 0 | 0 | 0 | 0 | 0 | - | -
CCN1C(=O)C(Cc2nc3ccccc3c(=O)n2-c2ccccc2)c2ccccc21 (configuration not stated) | 0 | 0 | 0 | 0 | 0 | 23.3 | 0 | 0
Oc1ccc(Br)cc1C=Nc1cccn2cc(-c3ccccc3)nc12 | 0 | 0 | 0 | 0 | 0 | - | - | -
N#CCC(=O)N1CCCCCC1 | 0 | 0 | 0 | 0 | 0 | 0 | - | -
Cc1ccc(S(=O)(=O)C(c2ccccc2)c2c(C)noc2C)cc1 (configuration not stated) | 0 | 0 | 0 | 0 | 0 | 17.4 | 0 | 56.7
Cn1c(N2CCCCC2)nc2c1c(=O)n(Cc1cccc(Br)c1)c(=O)n2C | 0 | 0 | 0 | 0 | 0 | 0 | - | -
Cc1ccc(OCc2nc(-c3ccccn3)no2)c(Br)c1 | 0 | 0 | 0 | 0 | 0 | 0 | - | -
CCCCSc1ncc(C(=O)OCC)c(N)n1 | 0 | 0 | 0 | 0 | 0 | 0 | - | -
O=C(/C=C\c1ccccc1)Nc1ccc(NC(=O)c2ccco2)cc1 | 0 | 0 | 0 | 0 | 0 | - | - | -
CCN(CC)S(=O)(=O)c1ccc(/C=C/C(=O)Nc2ccc(Br)cc2F)cc1 | 0 | 0 | 0 | 0 | 0 | 17.3 | 28.5 | 17.3
CC(=O)NC1(c2ccccc2)CCN(c2nc(C)cc(C)n2)CC1 | 0 | 0 | 0 | 0 | 0 | 48.7 | 35.1 | 34.6
